{"data": "Measured values of several laboratories", "target": "Ribosomal protein S6 kinase beta-1 (RPS6KB1, Homo sapiens, UniProt P23443)", "note": "Each line is one published result; the experiments were not run side by side."}
{"Compound": "CN(c1ncccc1CNc1nc(Nc2ccc3c(c2)CC(=O)N3)ncc1C(F)(F)F)S(C)(=O)=O", "assay": "enzyme activity, inhibitor", "conditions": "1 µM", "quantity": "inhibition", "value": "26.4%"}
{"Compound": "Cc1cc(NC(=O)c2cccc3cc(-c4cccc5[nH]nc(N)c45)ccc23)ccc1F", "assay": "enzyme activity, inhibitor", "conditions": "0.1 µM", "quantity": "activity vs control", "value": "110%"}
{"Compound": "c1ccc(N2CCN(Cc3nc4ccccc4[nH]3)CC2)nc1", "assay": "binding, competition with immobilised ligand", "conditions": "1 µM", "quantity": "remaining binding", "value": "97%"}
{"Compound": "CCN(CC)CCNC(=O)c1c(C)[nH]c(/C=C2\\C(=O)Nc3ccc(F)cc32)c1C", "assay": "enzyme activity, inhibitor", "conditions": "0.3 µM", "quantity": "inhibition", "value": "30%"}
{"Compound": "CCOCCn1cc(C(=O)Nc2ccc(-n3nc(-c4cccnc4)cc3C(F)(F)F)cn2)ccc1=O", "assay": "cell-free assay, competition with immobilised ligand", "conditions": "1 µM", "quantity": "remaining binding", "value": "97%"}
{"Compound": "CCCS(=O)(=O)Nc1ccc(F)c(C(=O)c2c[nH]c3ncc(-c4ccc(Cl)cc4)cc23)c1F", "assay": "enzyme activity, inhibitor", "conditions": "1 µM", "quantity": "inhibition", "value": "< 10%"}
{"Compound": "Cc1ccc(-n2nc(C(C)(C)C)cc2NC(=O)Nc2ccc(OCCN3CCOCC3)c3ccccc23)cc1", "assay": "enzyme activity, inhibitor", "conditions": "10 µM", "quantity": "inhibition", "value": "39%"}
{"Compound": "CSc1cccnc1N1CCN(Cc2nc3ccccc3[nH]2)CC1", "assay": "cell-free assay, competition with immobilised ligand", "conditions": "1 µM", "quantity": "remaining binding", "value": "87%"}
{"Compound": "CC(C)c1ccc(NC(=O)c2cccs2)c(-c2nc3ccccc3[nH]c2=O)c1", "assay": "enzyme activity, inhibitor", "conditions": "1 µM", "quantity": "activity vs control", "value": "93%"}
{"Compound": "Cn1cncc1C1=CN(c2ncnc3[nH]cnc23)CCS1", "assay": "enzyme activity, inhibitor, radiometric", "conditions": "50 nM", "quantity": "inhibition", "value": "14%"}
{"Compound": "CN(C)C1CCN(CC#Cc2nn(C3CCCC3)c3nc(NCc4ccccc4)ncc23)C1 (stereo not shown)", "assay": "enzyme activity, inhibitor, FRET", "conditions": "10 µM", "quantity": "inhibition", "value": "10%"}
{"Compound": "N#CCCc1ccc2c(c1)-c1[nH]c3ccc([N+](=O)[O-])cc3c1CC(=O)N2", "assay": "cell-free assay", "conditions": "0.5 µM", "quantity": "remaining signal", "value": "98%"}
{"Compound": "COc1cc(-c2cn(C3CCc4c(F)cccc4N(CC(F)(F)F)C3=O)nn2)ccc1-n1cnc(C)c1 (stereo not shown)", "assay": "cell-free assay, competition with immobilised ligand", "conditions": "1 µM", "quantity": "remaining binding", "value": "100%"}
{"Compound": "O=C1Nc2ccc(Cl)cc2C1=Cc1cc(Cl)c(O)c(Cl)c1", "assay": "cell-free assay", "conditions": "0.5 µM", "quantity": "remaining signal", "value": "91%"}
{"Compound": "N#Cc1ccc(Nc2ccc3[nH]c(=O)[nH]c3c2)c(Cl)c1", "assay": "cell-free assay, competition with immobilised ligand", "conditions": "1 µM", "quantity": "remaining binding", "value": "100%"}
{"Compound": "COc1cc2ncnc(Nc3ccc(Oc4ccccc4)cc3C)c2cc1OC", "assay": "enzyme activity, inhibitor", "conditions": "1 µM", "quantity": "inhibition", "value": "-2%"}
{"Compound": "Cc1ccc(NC(=O)c2ccc(C)c(C(F)(F)F)c2)cc1C#Cc1nn(C2CCC(O)CC2)c2ncnc(N)c12 (stereo not shown)", "assay": "cell-free assay", "conditions": "10 µM", "quantity": "remaining signal", "value": "33%"}
{"Compound": "C[C@H](c1cccc(C#N)c1)n1cc(Cl)cc(C(N)=O)c1=N", "assay": "cell-free assay, competition with immobilised ligand", "conditions": "1 µM", "quantity": "remaining binding", "value": "100%"}
{"Compound": "O=S(=O)(NCCNC/C=C/c1ccc(Br)cc1)c1cccc2cnccc12", "assay": "cell-free assay", "conditions": "0.5 µM", "quantity": "remaining signal", "value": "25.6%"}
